These results are taken from PubChem BioAssay AID804 (SRMLSC, 2007).

Among all 140,000 compounds or so, about 710 (0.51%) were called active. The list comes from a sample in which actives are over-represented; it also holds similar structures and randomly drawn compounds. Values without a mark were called inactive.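 How the source made its calls: active means inhibition above a set limit, 3 SD over the mean compound inhibition (cut at about 44% in these data); inactive means the rest.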

This assay can be described thus: BB579 yeast growth reduction, restrictive medium – S. cerevisiae, yeast lifespan-shortening project, primary screen (AID 804). The note with it: OD615, 48 h, at 10 µM, hits give high values. Summed up:
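System: Saccharomyces cerevisiae DeaD strain BB579, replicative lifespan model yeast. Buffer or medium: restrictive glucose-based CSMM-D medium. Doses: one dose, 10 µM compound with 0.25% DMSO. Timing: 4 h preincubation and 48 h exposure at 30 °C. Detection: turbidity as optical density at 615 nm. Benchmarks: amphotericin B 10 µg/mL, positive.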
`N#C/C(=C\c1ccccc1C(F)(F)F)C(=O)Nc1ccccc1F`: the inhibition (usually the drop in the measured response relative to a control, in per cent) was 4.84%.

With `CC(=O)N1C(C)c2ccccc2C(C)(C)CC12CCCCC2` (stereo not drawn), the inhibition is -16.3%. With `COc1ccc(C)cc1NC(=O)C(Sc1ccccc1)c1ccccc1` (stereo not drawn), the inhibition is -2.09%. As for `Cc1nc(Cl)c2oc3ccccc3c2n1`, the inhibition was 59.5% (active). As for `CCS(=O)(=O)N1Cc2ccccc2CC1C(=O)Nc1nc2ccc(F)cc2s1` (stereo not drawn), the inhibition is -23%. Turning to `COc1ccc2nc(/N=C(\N)NC(=O)Nc3ccccc3)nc(C)c2c1`, the inhibition is 68.3% (active).

As to `CCN=C1S/C(=C\c2cc(Br)ccc2OCC(=O)OCC)C(=O)N1CC`, the inhibition was -14.3%. Take `CNc1ccc(NC(C)=O)cc1[N+](=O)[O-]`: the inhibition is -4.52%. For `CC(Oc1ccc2ccccc2c1)C(=O)NNC(=S)NC(=O)c1ccco1` (stereo not drawn), the inhibition is 98.2% (active). Consider `COc1ccc(NC(=O)Nc2ccc3nc(C)c(C)nc3c2)cc1`, for which the inhibition is -50.2%. Take `COc1cc(Br)cc(/C=N/c2ncn[nH]2)c1O`: the inhibition is 54.7% (active). Regarding `CCN1/C(=C/c2ccc3ccc(C)cc3[n+]2CC)Sc2ccccc21`, the inhibition is 82.5% (active). To `O=C(COC(=O)c1cc(-c2cccs2)nn1-c1ccccc1)Nc1cc([N+](=O)[O-])ccc1Cl` belongs -30.3%; to `CCC(NC(=O)c1ccccc1NC(=O)c1ccccc1)C(=O)NNC(=O)CSc1nc2ccccc2o1` (stereo not drawn), -6.61%; to `COc1cccc(/C=N/Nc2ncc(C(F)(F)F)cc2Cl)c1O`, 64.1% (active). Turning to `COc1ccc2nc(SCc3ccccc3)nc(C)c2c1`, the inhibition was -34.5%. For `O=C(Nc1ccc2ccccc2c1)/C(=C/c1cccc(Br)c1)NC(=O)c1ccco1`, the inhibition is -32.8%. On to `C#CCCCc1nc2ccccc2c(=O)n1N`, for which the inhibition is -33.7%. To `CCCCn1c(=S)[nH]c2ccccc2c1=O` belongs 6.35%. `O=C(COC(=O)/C=C/c1cccc(Cl)c1)NCCc1ccccc1`: the inhibition is -16.6%.

For the molecule `CCc1ccc2c(c1)C(c1ccc([N+](=O)[O-])cc1)=NNC(c1ccccc1)=N2`, the inhibition is -23.5%. Consider `O=C(NC(Nc1nc2ccc([N+](=O)[O-])cc2s1)(C(F)(F)F)C(F)(F)F)c1ccccc1`, for which the inhibition is 77.5% (active).

In the case of `O=C(Nc1ccc([N+](=O)[O-])cc1)C1(c2ccccc2)CCOCC1`, the inhibition was -16.4%. As for `Cc1cccc(OP(=O)(Nc2c(C)n(C)n(-c3ccccc3)c2=O)Oc2cccc(C)c2)c1`, the inhibition was -0.66%.

With `Cn1c(SCC(=O)Nc2cccc(O)c2)nnc1-c1ccc(S(=O)(=O)N2CCOCC2)cc1`, the inhibition was 2.85%. To `CCc1ccc(NC(=O)CC2C(=O)NCCN2C(=S)Nc2ccccc2)cc1` (stereo not drawn) belongs -24.6%. Take `Cc1occc1C(=O)Nc1nnc(C2CCCCC2)s1`: the inhibition was -32.1%. With `Cc1ccc(N2C(=O)C(NC(=O)c3c(F)cccc3F)(C(F)(F)F)C3=C2CC(C)(C)CC3=O)cc1` (stereo not drawn) the figure was -1.52%; with `Cc1ccc(NC(=O)c2sc3nc(N)c(C#N)cc3c2N)cc1`, -23.2%; with `COc1cc(OC)c(C(=O)Nc2ccccc2-c2ccccc2)cc1OC`, -28.8%. On to `C/C(=N/NC(=O)C1COc2ccccc2O1)c1ccco1` (stereo not drawn), for which the inhibition was -32.3%. As to `O=C1OC(OC(=O)c2ccccc2Br)C(N2CCOCC2)=C1Cl` (stereo not drawn), the inhibition was -32.6%. With `Nc1c(C(=O)NCc2ccccc2)nnn1Cc1cccc(Cl)c1` the figure was -3.98%. For the molecule `Cc1nn(C)c(C(=O)NNC(=S)NC2CCCCC2)c1Cl`, the inhibition is -11.7%. With `CCC(=O)Nc1c(S(=O)(=O)c2ccccc2)c2nc3ccccc3nc2n1Cc1ccccc1` the figure was -16.3%; with `O=C(CNCc1ccc(F)cc1)Nc1ccccc1-c1ccccc1`, -20.9%. Consider `NC(=O)C[C@@H]1NC(=O)CNC(=O)c2cc([N+](=O)[O-])cc(I)c2NCCC(C(N)=O)NC1=O` (stereo partly drawn), for which the inhibition was 1.08%.

As for `CCCCCCCC[n+]1cccc(C(=O)N2c3c(nc(N)[nH]c3=O)NC(C)C2C)c1` (stereo not drawn), the inhibition is -5.07%. On to `C/C(CC(=O)Nc1ccc(Cl)cc1)=N\NC(=O)C(=O)NCCO`, for which the inhibition is -6.42%. Take `Cc1nc2ccc(C(=O)O)cc2[nH]1`: the inhibition is 44.4% (active). With `CCOC(=O)c1sc2nc(C)nc(SCC(N)=O)c2c1C` the figure was -20.9%; with `Cc1cc(/C=C2\SC(=Nc3ccc(N4CCOCC4)cc3)N(C)C2=O)c(C)n1-c1cccnc1`, -7.27%. Regarding `O=C(/C=C\c1ccc2c(c1)OCO2)NC1(C(=O)Nc2ccc3c(c2)OCCO3)CCCCC1`, the inhibition is 9.33%. Turning to `COc1ccc(-c2[nH]ncc2/C=N/NC(=O)c2cc(Br)ccc2O)c(OC)c1`, the inhibition was -15.9%.

Regarding `Cc1ccc2nc(S(=O)(=O)O)[nH]c2c1`, the inhibition was -11.6%. Take `O=c1[nH]cnc2c1c(-c1ccccc1)cn2-c1ccc(F)cc1`: the inhibition is -19.6%. Regarding `Cc1ccc(C(=O)OCc2nc(N)nc(Nc3ccccc3C)n2)cc1`, the inhibition is -34.8%. With `Nc1nc(NC(=O)/C=C/c2ccccc2)nn1-c1ccccc1` the figure was -11.2%. Consider `CCN(CC)CCn1c2ccc(Cl)cc2c2nc(C)sc21`, for which the inhibition was -1.41%. In the case of `Cc1ccc(NC(=O)COC(=O)CCc2nc3ccccc3n2-c2ccccc2)c(C)c1`, the inhibition is -45.6%. Regarding `COC(=O)c1ccc(C(=O)OC)c(NC(=S)N2CCN(c3ccc(F)cc3)CC2)c1`, the inhibition is -49.1%.

`COc1ccc2nc(Nc3nc(-c4cc5ccccc5oc4=O)cs3)sc2c1`: the inhibition is -1.96%. On to `CCn1c(C(C)NC(=O)c2ccc(C)cc2)n[nH]c1=S` (stereo not drawn), for which the inhibition is -50.9%. To `Cc1ccc(C(=O)Nc2sc(Cc3ccc4c(c3)OCO4)c(C)c2C(N)=O)cc1` belongs -10.9%. As for `CC(Sc1nnc2c(n1)C1CCC2(C)C1(C)C)C(=O)Nc1ccccc1` (stereo not drawn), the inhibition is -23.4%.

Regarding `O=C(Nc1ccc2ccccc2c1)/C(=C\c1ccc2c(c1)OCO2)NC(=O)c1ccco1`, the inhibition is 6.72%. `CCOC(=O)c1sc(NC(=O)COc2ncnc3ccccc23)c(C(=O)OCC)c1C`: the inhibition is -43.9%. Take `CCCCC(O)(CCCC)C(=O)NN(C(=O)CCl)c1ccccc1`: the inhibition is -4.22%. To `S=C1SCN(CCN2CCOCC2)CN1Cc1ccccc1` belongs 39.7%; to `COc1cc(/C=C(/NC(=O)c2ccc(Cl)cc2Cl)C(=O)O)cc(OC)c1OC`, -17.4%; to `O=C(CC(=O)Nc1ccc(Cl)c(Cl)c1)N/N=C/c1ccc(O)cc1`, -54.1%. For the molecule `Cc1ccc(CNC(=O)Cn2c(=O)c3sccc3n(Cc3cccc([N+](=O)[O-])c3)c2=O)cc1`, the inhibition was -44.2%. As to `O=C(Nc1ncccn1)c1cccs1`, the inhibition is -21.9%. Consider `CC(=O)c1c(N2CCN(c3ccc(F)cc3)CC2)nc(=S)n(-c2ccccc2)c1C`, for which the inhibition is -54.2%.

Consider `Cc1cccc(NC(=S)N(CCN(C)C)C(C)c2ccco2)c1` (stereo not drawn), for which the inhibition is -21.1%. On to `CC(C)C(=O)Nc1ccc2c3c(cccc13)CC2`, for which the inhibition was -41.5%.

Regarding `CC(C)CNC(=S)Nc1ccc(F)cc1`, the inhibition was 14.5%. To `O=C(Cc1ccc(Cl)c(Cl)c1)Nc1ccc(SC(F)F)cc1` belongs -39.5%; to `COc1cccc(N(C(=O)C2COc3ccccc3O2)C(C(=O)NC2CCCCC2)c2ccc(O)cc2)c1` (stereo not drawn), -6.16%.

Consider `CCOC(=O)c1nn(-c2ccccc2F)c2nc(Nc3ccccc3)cc(=O)n12`, for which the inhibition is -45.6%. As for `O=C(CN1CCN(c2ccc(O)cc2)CC1)Nc1cc(S(=O)(=O)N2CCOCC2)ccc1Cl`, the inhibition is -37.9%.

As to `COc1ccc(NC(=S)NCc2cccs2)c(OC)c1`, the inhibition was -22.6%. Consider `COc1ccccc1CN(C)C(=O)C1(c2ccc(Cl)cc2)CC1`, for which the inhibition was -2.98%. In the case of `COc1ccc(C(=O)/C=C/c2ccc(OC3CSC3)cc2)cc1`, the inhibition is -16.1%. Turning to `CCOc1ccc(/C=N/NC(=O)C(C)Sc2ccccn2)cc1OCC` (stereo not drawn), the inhibition is -33.6%. With `Cc1cc(Cl)ccc1NC(=S)N1CCC(C(N)=O)(N2CCCCC2)CC1` the figure was 1.37%; with `C=C1c2cc(CC)ccc2NC(=O)N1c1ccc(C)cc1`, 23.4%. On to `CCOc1cc(N2CCOCC2)c(OCC)cc1NC(=O)COc1cccc2cccnc12`, for which the inhibition is 67.1% (active). Regarding `O=C(C1CCCO1)N1CCN(C(=S)Nc2cccc(Cl)c2)CC1` (stereo not drawn), the inhibition was -3.25%. Turning to `Cc1ccc(NC(=O)c2cccs2)cc1S(=O)(=O)N(C)C`, the inhibition is -35.7%. `Cc1cccc(OCC(=O)NC(=S)Nc2ccccc2N2CCOCC2)c1`: the inhibition was -49.4%.

Take `O=C(c1cccc(C(=O)N2CCN(c3ccc(F)cc3)CC2)c1)N1CCN(c2ccc(F)cc2)CC1`: the inhibition is -61.4%. Take `COc1cccc(NC(=S)N(CCc2c(C)[nH]c3ccccc23)Cc2ccco2)c1`: the inhibition was -16.9%.

As for `Cc1ccc(-n2c(SCC(=O)N3c4ccccc4Sc4ccccc43)nnc2-c2ccncc2)cc1`, the inhibition is -47.4%. To `COc1cc(/C=C/C(=O)OCC(=O)Nc2cccc(Oc3ccccc3)c2)ccc1O` belongs -29.9%. In the case of `CC(C)(C)C1CCC(=NNC(=O)c2cc(-c3ccccc3)n[nH]2)CC1` (stereo not drawn), the inhibition was -16.9%. To `CCc1c(C)sc(NC(=O)/C=C/c2ccc3c(c2)OCO3)c1C(=O)OC` belongs -27.2%; to `CCOC(=O)NN1C(=O)c2ccccc2NC1c1cccc(O)c1` (stereo not drawn), 9.36%; to `Cc1nc2sc(C(=O)c3ccccc3)c(N)c2c2c1CCCC2`, 8.75%. To `O=C1c2cccc3cc(Br)cc(c23)C(=O)N1Nc1ccccc1` belongs -67.3%. With `COc1ccc([C@H]2[C@H](C(C)=O)N3N=Cc4ccccc4C3C23C(=O)OC(C)(C)OC3=O)cc1` (stereo partly drawn) the figure was -14.6%; with `COc1ccc(S(=O)(=O)N2CN(CCc3ccc(OC)c(OC)c3)c3nc4ccccc4nc32)cc1`, -25.7%; with `COc1ccc(C(=O)NC(=S)NNC(=O)CCc2ccccc2)cc1`, -10.9%.
